Measurements reported in ChEMBL document CHEMBL4350958, “Rational Design of Short Peptide Variants by Using Kunitzin-RE, an Amphibian-Derived Bioactivity Peptide, for Acquired Potent Broad-Spectrum Antimicrobial and Improved Therapeutic Potential of Commensalism Coinfection of Pathogens” (J Med Chem, 2019).
≈ marks a conversion by molar mass, not a printed value.

Experiments:
[1] = test system: Candida parapsilosis; assay: Fungicidal activity against Candida parapsilosis cgmcc2.3989 incubated for 48 hrs followed by replating on YM agar plate and measured after 48 hrs; format: functional
Outline: (§1)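 Yeast diluted in MOPS-buffered RPMI 1640 to (0.5–1) × 10^3 CFU/mL (CLSI M27-A2, modified) and mixed 1:1 with peptide serially diluted in 0.2% BSA. After 48 h at 28 °C, 50 μL per well was plated on YM agar and incubated 48 h at 28 °C. MFC taken as the lowest concentration killing ≥99.9% of cells. Three or more independent experiments, triplicate wells.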

[2] = test system: Candida parapsilosis; assay: Antifungal activity against Candida parapsilosis cgmcc2.3989 measured after 48 hrs by broth microdilution method; format: functional; conditions: Lodderomyces parapsilosis, cgmcc2.3989, 48 h
Outline: (§2)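 Modified CLSI M27-A2 microdilution. Yeast colonies were diluted in MOPS-buffered RPMI 1640 to a final (0.5–1) × 10^3 CFU mL−1 and mixed with an equal volume of peptide serially diluted in 0.2% BSA. After 48 h at 28 °C, MIC was read at A492 as the lowest concentration inhibiting 95% of growth. At least three independent experiments, each with three technical replicates.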

[3] = test system: Salmonella typhimurium; assay: Antibacterial activity against Salmonella typhimurium ATCC 14028 measured after 24 hrs; format: functional, Salmonella enterica subsp. enterica serovar Typhimurium; conditions: Salmonella enterica, ATCC 14028, 24 h
Outline: (§3)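 Broth microdilution adapted from NCCLS. Mid-log bacteria were diluted in MHB to a final (0.5–1) × 10^5 CFU mL−1. Peptides were serially diluted in 0.2% BSA and mixed with an equal volume of cells. After 24 h at 37 °C, MIC was read at A492 as the lowest concentration inhibiting 95% of growth. At least three independent experiments, each with three technical replicates.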

[4] = test system: Escherichia coli; assay: Bactericidal activity against Escherichia coli K88 incubated for 24 hrs followed by replating on agar plate and measured after overnight incubation; format: functional; conditions: K88, 24 h, read-out: MBC>99.9
Outline: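 Mid-log bacteria diluted in MHB to (0.5–1) × 10^5 CFU/mL and mixed 1:1 with peptide serially diluted in 0.2% BSA. After 24 h at 37 °C, 50 μL of each mixture was plated on agar and incubated overnight. MBC taken as the lowest concentration killing >99.9% of cells. At least three independent experiments, each with three technical replicates.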

[5] = test system: Escherichia coli; assay: Antibacterial activity against Escherichia coli K88 measured after 24 hrs; format: functional; conditions: K88, 24 h; outline: as §3
[6] = test system: Escherichia coli; assay: Antibacterial activity against Escherichia coli ATCC 25922 measured after 18 to 24 hrs in presence of FeCl3; format: functional
[7] = Conformational stability in 50% trifluoro-ethyl alcohol assessed as alpha-helical structural propensity by measuring absorption spectra at minimum dichroic band at 35 uM by CD spectra analysis; format: physicochemical
Outline: (§4)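 CD spectra from 190 to 250 nm of peptide at 35 μM in 10 mM PBS, 30 mM SDS micelles or 50% TFE, recorded in a 1.0-mm quartz cell. Ellipticity was converted to mean residue ellipticity. Three independent scans, each averaged over more than 3 runs.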

[8] = Therapeutic index, ratio of MHC10 for hemolytic activity in human RBC to MIC95 against Staphylococcus aureus ATCC 25923; format: toxicity; conditions: human red blood cells (erythrocytes), read-out: TI
Outline: (§5)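 Therapeutic index = MHC divided by MIC. MHC is the lowest concentration giving >10% lysis of human RBC (1 h, 37 °C, 1-128 µM, A576). MIC is 95% growth inhibition by broth microdilution: bacteria in MHB 24 h at 37 °C; Candida in MOPS-buffered RPMI 1640 at (0.5–1) × 10^3 CFU mL−1, 48 h at 28 °C.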

[9] = test system: Escherichia coli; assay: Antibacterial activity against Escherichia coli ATCC 25922 measured after 18 to 24 hrs in presence of NaCl; format: functional
[10] = Therapeutic index, ratio of MHC10 for hemolytic activity in human RBC to MIC95 against Escherichia coli ATCC 25922; format: toxicity; conditions: human red blood cells (erythrocytes), pooled result: one value given for 9 cell lines, strains, targets or settings, read-out: TI; outline: as §5
[11] = test system: Staphylococcus aureus; assay: Antibacterial activity against Staphylococcus aureus ATCC 29213 measured after 18 to 24 hrs in presence of KCl; format: functional
[12] = test system: Candida albicans; assay: Antifungal activity against Candida albicans cgmcc2.2086 measured after 48 hrs in presence of ZnCl by broth microdilution method; format: functional; conditions: cgmcc2.2086, 48 h
[13] = test system: Candida albicans; assay: Fungicidal activity against Candida albicans cgmcc2.2086 incubated for 48 hrs followed by replating on YM agar plate and measured after 48 hrs; format: functional; outline: as §1
[14] = test system: Staphylococcus aureus; assay: Antibacterial activity against Staphylococcus aureus ATCC 29213 measured after 18 to 24 hrs in presence of MgCl2; format: functional
[15] = test system: Candida tropicalis; assay: Antifungal activity against Candida tropicalis cgmcc2.1975 measured after 48 hrs by broth microdilution method; format: functional; conditions: cgmcc2.1975, 48 h; outline: as §2
[16] = test system: Escherichia coli; assay: Antibacterial activity against Escherichia coli K99 measured after 24 hrs; format: functional; conditions: K99, 24 h; outline: as §3
[17] = Conformational stability in sodium dodecyl sulfate assessed as beta-sheet conformation by measuring absorption spectra at maximum dichroic band at 35 uM by CD spectra analysis; format: physicochemical; outline: as §4
[18] = Conformational stability in sodium dodecyl sulfate assessed as beta-sheet conformation by measuring absorption spectra at minimum dichroic band at 35 uM by CD spectra analysis; format: physicochemical; outline: as §4
[19] = Conformational stability in sodium dodecyl sulfate at 35 uM by CD spectra analysis; format: physicochemical; outline: as §4

Compound: H-AARRILRWIFR-NH2
- MFC<=99.9 [1]: 16 µM
- MIC95 [2]: 8 µM
- MIC95 [3]: 4 µM
- MBC [4]: 8 µM
- MIC95 [5]: 4 µM
- MIC95 [6]: 8 µM
- Activity [7]: 208 to 222 nm
- selectivity ratio [8]: 45.2
- MIC95 [9]: 64 µM
- selectivity ratio [10]: 59.3
- MIC95 [11]: 4 µM
- MIC95 [12]: 8 µM
- MFC<=99.9 [13]: 8 µM
- MIC95 [14]: 8 µM
- MIC95 [15]: 4 µM
- MIC95 [16]: 4 µM

Compound: H-AARIILRLRFR-NH2
- MFC<=99.9 [1]: 8 µM
- MIC95 [2]: 4 µM
- MIC95 [3]: 4 µM
- MBC [4]: 8 µM
- MIC95 [5]: 4 µM
- MIC95 [6]: 8 µM
- Activity [7]: 208 to 222 nm
- selectivity ratio [8]: 128
- MIC95 [9]: 64 µM
- Wavelength of maximum dichroic band [17]: 200 nm
- selectivity ratio [10]: 64
- MIC95 [11]: 2 µM
- MIC95 [12]: 8 µM
- MFC<=99.9 [13]: 16 µM
- MIC95 [14]: 2 µM
- MIC95 [15]: 4 µM
- MIC95 [16]: 2 µM
- Activity [18]: 216 to 220 nm

Compound: H-AARIILRARFR-NH2
- MFC<=99.9 [1]: 16 µM
- MIC95 [2]: 16 µM
- MIC95 [3]: 4 µM
- MBC [4]: 4 µM
- MIC95 [5]: 2 µM
- MIC95 [6]: 4 µM
- Activity [7]: 208 to 222 nm
- selectivity ratio [8]: 90.5
- MIC95 [9]: 32 µM
- Wavelength of maximum dichroic band [17]: 200 nm
- selectivity ratio [10]: 69.1
- MIC95 [11]: 8 µM
- MIC95 [12]: 16 µM
- MFC<=99.9 [13]: 32 µM
- MIC95 [14]: 8 µM
- MIC95 [15]: 4 µM
- MIC95 [16]: 2 µM
- Activity [18]: 216 to 220 nm

Compound: H-AAKIILNPKFR-NH2
- MIC95 [2]: > 128 µM
- MIC95 [3]: > 128 µM
- MIC95 [5]: > 128 µM
- Stability [19]: Unstable
- MIC95 [6]: > 128 µM
- Stability [7]: Unstable
- selectivity ratio [8]: 2
- MIC95 [9]: > 128 µM
- selectivity ratio [10]: 2
- MIC95 [11]: > 128 µM
- MIC95 [12]: > 128 µM
- MIC95 [14]: > 128 µM
- MIC95 [15]: > 128 µM
- MIC95 [16]: > 128 µM

Compound: H-AARIILRYRFR-NH2
- MFC<=99.9 [1]: 128 µM
- MIC95 [2]: 64 µM
- MIC95 [3]: 8 µM
- MBC [4]: 8 µM
- MIC95 [5]: 4 µM
- MIC95 [6]: 16 µM
- Activity [7]: 208 to 222 nm
- selectivity ratio [8]: 64
- MIC95 [9]: > 128 µM
- Wavelength of maximum dichroic band [17]: 200 nm
- selectivity ratio [10]: 47
- MIC95 [11]: 8 µM
- MIC95 [12]: 64 µM
- MFC<=99.9 [13]: 64 µM
- MIC95 [14]: 8 µM
- MIC95 [15]: 16 µM
- MIC95 [16]: 4 µM
- Activity [18]: 216 to 220 nm

Compound: H-AARIILRTRFR-NH2
- MIC95 [2]: 64 µM
- MIC95 [3]: 16 µM
- MBC [4]: 8 µM
- MIC95 [5]: 4 µM
- MIC95 [6]: 16 µM
- Activity [7]: 208 to 222 nm
- selectivity ratio [8]: 16
- MIC95 [9]: > 128 µM
- Wavelength of maximum dichroic band [17]: 200 nm
- selectivity ratio [10]: 27.4
- MIC95 [11]: 32 µM
- MIC95 [12]: > 128 µM
- MIC95 [14]: 32 µM
- MIC95 [15]: 32 µM
- MIC95 [16]: 4 µM
- Activity [18]: 216 to 220 nm

Compound: CC(C)(O/N=C(\C(=O)N[C@@H]1C(=O)N2C(C(=O)[O-])=C(C[n+]3ccccc3)CS[C@H]12)c1csc(N)n1)C(=O)O [CEFTAZIDIME]
- MIC95 [2]: > 128 µM
- MIC95 [3]: 1 µM (≈ 0.547 µg/mL)
- MBC [4]: 1 µM (≈ 0.547 µg/mL)
- MIC95 [5]: 1 µM (≈ 0.547 µg/mL)
- MIC95 [6]: 2 µM
- MIC95 [9]: 4 µM
- MIC95 [11]: 16 µM
- MIC95 [12]: > 128 µM
- MIC95 [14]: 16 µM
- MIC95 [15]: > 128 µM
- MIC95 [16]: 0.5 µM (≈ 0.273 µg/mL)

Compound: H-AARIILRWFRR-NH2
- MFC<=99.9 [1]: 8 µM
- MIC95 [2]: 4 µM
- MIC95 [3]: 4 µM
- MBC [4]: 4 µM
- MIC95 [5]: 2 µM
- MIC95 [6]: 2 µM
- Activity [7]: 208 to 222 nm
- selectivity ratio [8]: 53.8
- MIC95 [9]: 8 µM
- Wavelength of maximum dichroic band [17]: 200 nm
- selectivity ratio [10]: 87.1
- MIC95 [11]: 4 µM
- MIC95 [12]: 8 µM
- MFC<=99.9 [13]: 8 µM
- MIC95 [14]: 4 µM
- MIC95 [15]: 4 µM
- MIC95 [16]: 2 µM
- Activity [18]: 216 to 220 nm

Compound: H-AARIILRFRFR-NH2
- MFC<=99.9 [1]: 8 µM
- MIC95 [2]: 4 µM
- MIC95 [3]: 4 µM
- MBC [4]: 8 µM
- MIC95 [5]: 4 µM
- MIC95 [6]: 16 µM
- Activity [7]: 208 to 222 nm
- selectivity ratio [8]: 128
- MIC95 [9]: 64 µM
- Wavelength of maximum dichroic band [17]: 200 nm
- selectivity ratio [10]: 43.5
- MIC95 [11]: 2 µM
- MIC95 [12]: 8 µM
- MFC<=99.9 [13]: 16 µM
- MIC95 [14]: 2 µM
- MIC95 [15]: 4 µM
- MIC95 [16]: 2 µM
- Activity [18]: 216 to 220 nm

Compound: H-AARIILRIRFR-NH2
- MFC<=99.9 [1]: 8 µM
- MIC95 [2]: 4 µM
- MIC95 [3]: 2 µM
- MBC [4]: 4 µM
- MIC95 [5]: 2 µM
- MIC95 [6]: 4 µM
- Activity [7]: 208 to 222 nm
- selectivity ratio [8]: 64
- MIC95 [9]: 8 µM
- Wavelength of maximum dichroic band [17]: 200 nm
- selectivity ratio [10]: 37.3
- MIC95 [11]: 2 µM
- MIC95 [12]: 8 µM
- MFC<=99.9 [13]: 8 µM
- MIC95 [14]: 2 µM
- MIC95 [15]: 4 µM
- MIC95 [16]: 4 µM
- Activity [18]: 216 to 220 nm
